Experimental data from ChEMBL document CHEMBL2203222, “Mannich bases of scutellarein as thrombin-inhibitors: design, synthesis, biological activity and solubility” (Bioorg Med Chem, 2012).
In brackets after ≈: the same amount, converted by molar mass.

Assays:
[1] = Absolute bioavailability in po dosed Beagle dog; type: ADME, organism-based, Canis lupus familiaris; details: in vivo
Plasma [2] = test: Antithrombin activity in New Zealand white rabbit plasma assessed as fibrinogen content at 25 uM by coagulometer; type: functional, Oryctolagus cuniculus
Plasma [3] = test: Antithrombin activity in New Zealand white rabbit plasma assessed as prothrombin time at 25 uM by coagulometer; type: functional, Oryctolagus cuniculus
Plasma [4] = test: Antithrombin activity in New Zealand white rabbit plasma assessed as activated partial thromboplastin time at 25 uM by coagulometer; type: functional, Oryctolagus cuniculus
[5] = Solubility of the compound in water by UV-visible spectrophotometry; type: physicochemical
[6] = tested on: Radical scavenging activity; test: Antioxidant activity assessed as inhibition of DPPH radical by spectrophotometric analysis […]; type: functional
Outline: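 Sample in DMSO mixed with an equal volume of 0.2 mM ethanolic DPPH. Test compounds spanned […], alongside reference antioxidants and a DMSO control. Reaction ran 30 min at 25 °C, then absorbance was read at 517 nm on a microplate reader. Scavenging % = (1 − A_test/A_control) × 100, with A_control taken from DMSO alone.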

Plasma [7] = test: Antithrombin activity in New Zealand white rabbit plasma assessed as thrombin time at 25 uM by coagulometer; type: functional, Oryctolagus cuniculus
[8] = Solubility of the compound in water by UV-visible spectrophotometry relative to scutellarein; type: physicochemical

Row | solubility [5] | fold change (FC) [8] | Structure (SMILES) | bioavailability [1] | Activity (Plasma [2]) | PT (Plasma [3]) | APTT (Plasma [4]) | IC50 [6] | TT (Plasma [7])
1 |  |  | O=C(O)[C@H]1O[C@@H](Oc2cc3oc(-c4ccc(O)cc4)cc(=O)c3c(O)c2O)[C@H](O)[C@@H](O)[C@@H]1O [SCUTELLARIN] | 0.4% |  |  |  |  | 
2 | 7.71 µM (≈ 2.86 µg/mL) | 1.11 | CCN(CC)Cc1c(O)c(O)c(O)c2c(=O)cc(-c3ccc(O)cc3)oc12 |  | 5.36 g/L | 7.55 s | 34.62 s | 25 µM | 12.63 s
3 | 8.58 µM (≈ 2.95 µg/mL) | 1.23 | CN(C)Cc1c(O)c(O)c(O)c2c(=O)cc(-c3ccc(O)cc3)oc12 |  | 5.56 g/L | 7.45 s | 34.23 s | 26.5 µM | 12.58 s
4 | 7.28 µM (≈ 2.9 µg/mL) | 1.05 | CN1CCN(Cc2c(O)c(O)c(O)c3c(=O)cc(-c4ccc(O)cc4)oc23)CC1 |  | 5.46 g/L | 7.71 s | 35.42 s | 32.5 µM | 14.4 s
5 | 9.11 µM (≈ 4.01 µg/mL) | 1.31 | CCCCN1CCN(Cc2c(O)c(O)c(O)c3c(=O)cc(-c4ccc(O)cc4)oc23)CC1 |  | 5.56 g/L | 7.4 s | 35.01 s | 32.7 µM | 13.45 s
6 | 11.6 µM (≈ 4.48 µg/mL) | 1.67 | O=c1cc(-c2ccc(O)cc2)oc2c(CN3CCOCC3)c(O)c(O)c(O)c12 |  | 5.26 g/L | 7.84 s | 35.48 s | 30.9 µM | 14.48 s
7 | 7.97 µM (≈ 3.18 µg/mL) | 1.15 | CC(C)N(Cc1c(O)c(O)c(O)c2c(=O)cc(-c3ccc(O)cc3)oc12)C(C)C |  | 5.54 g/L | 7.47 s | 34.52 s | 30.1 µM | 11.75 s
8 | 6.95 µM (≈ 1.99 µg/mL) |  | O=c1cc(-c2ccc(O)cc2)oc2cc(O)c(O)c(O)c12 [SCUTELLAREIN] |  | 5.96 g/L | 7.34 s | 33.36 s | 24 µM | 10.25 s
9 | 7.07 µM (≈ 2.92 µg/mL) | 1.02 | CCN1CCN(Cc2c(O)c(O)c(O)c3c(=O)cc(-c4ccc(O)cc4)oc23)CC1 |  | 5.54 g/L | 7.41 s | 35.15 s | 32.4 µM | 14.13 s
